PPC-1+TRAIL kill: PPC-1 cancer cell killing with TRAIL present; PPC-1 cells + TRAIL, ATPLite viability luminescence; cell killing (% activity), % at 4 µM or 5 µM; 220,000 compounds, 0.41% hits; AID 1443;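 active = cell killing above 50% in the first pass at 4 µM, then a duplicate retest at 5 µM averaging 50% or more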;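 also: plate controls were cells with TRAIL plus DMSO for no effect and medium-only wells lacking cells for full effect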
NF-kB expr up: raises NF-kB expression in human neuronal cells | NF-kB reporter expression; stronger effect = higher value | 190,000 compounds, 1.6% hits | fold change at 12.5 µM; in the data active = fold change above about 3.3
FLuc inh counter: counter-screen for luciferase assay inhibitors: firefly luciferase inhibition | AID 1006 | 200,000 compounds, 1.5% hits | P08659 | ATPLite firefly luciferase biochemical luminescence, 10 min | inhibition, % at 10 µM;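 active = inhibition above about 50% when tested at 10 µM, limit read from the data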
Target sequence (P08659 whole entry, looked up): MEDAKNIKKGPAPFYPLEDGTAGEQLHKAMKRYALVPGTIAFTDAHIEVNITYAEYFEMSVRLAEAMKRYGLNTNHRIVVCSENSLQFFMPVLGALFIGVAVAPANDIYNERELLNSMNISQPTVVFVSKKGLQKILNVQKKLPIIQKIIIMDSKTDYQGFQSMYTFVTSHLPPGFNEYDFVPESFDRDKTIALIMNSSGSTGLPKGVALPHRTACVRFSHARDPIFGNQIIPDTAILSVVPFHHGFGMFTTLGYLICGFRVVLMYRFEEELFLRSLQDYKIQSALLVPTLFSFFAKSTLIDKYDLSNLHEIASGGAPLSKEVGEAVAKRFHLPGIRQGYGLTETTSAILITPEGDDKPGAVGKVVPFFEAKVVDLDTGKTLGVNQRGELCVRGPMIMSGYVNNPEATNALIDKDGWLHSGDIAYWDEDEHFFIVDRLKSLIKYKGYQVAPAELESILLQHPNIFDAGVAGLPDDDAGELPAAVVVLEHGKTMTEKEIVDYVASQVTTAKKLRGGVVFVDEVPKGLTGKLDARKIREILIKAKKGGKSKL
TRAIL sens C8: caspase-8 TRAIL sensitization. NB7+C8 cells + TRAIL, ATPlite viability luminescence. inhibition (viability loss, TRAIL sensitization), % at 10 µM. 360,000 compounds, 1% hits. AID 624354;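 active = compounds causing at least 50% loss of cell viability in the single-dose screen, relative to plate controls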
FLuc stim CS: firefly luciferase counter-screen for stimulation assays; P08659; 200,000 tested, under 10 active; activation factor at 10 µM; ATPlite luciferase biochemical, luminescence, 10 min; 0 = ATP-free wells, 1 = DMSO control;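 active = luciferase activation factor, scaled between plate controls, of at least 2 with compound at 10 µM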
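Assay system – cell-free luciferase reagent · Medium – PBS-based ATP solution · Dosing – test compounds dosed from 2 mM stocks in 100% DMSO · Timing – 10 min, room temperature · Technique – light output (luminescence) · Measure – luminescence gain marking luciferase activators · Controls – No-ATP low control, compound-free enzyme-plus-ATP high control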
APP 5'UTR act: APP 5'UTR luciferase reporter activation. SH-SY5Y APP 5'UTR luciferase reporter, luminescence; zero percent = DMSO vehicle wells. activation, % at 2 µM. 190,000 compounds, 1% hits. AID 1276;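 active = activation above a set limit, based on mean plus 3 SD of controls, cut at about 140% in these data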
* = called active by the depositor; · = not tested or not shown. A selection: hits, their analogues and other compounds. The true share with any hit is near 2.2%.

SMILES | PPC-1+TRAIL kill | NF-kB expr up | FLuc inh counter | TRAIL sens C8 | FLuc stim CS | APP 5'UTR act
CCOC(=O)C1CCN(c2ncnc3c2cnn3-c2ccc(Cl)cc2)CC1 | 24.8 | 0.83 | 1.1 | 35.3 | 1 | -9.8
COc1ccc(N=Cc2[nH]c3ccccc3c2O)cc1 | 21.2 | 1.68 | 85.8* | -0.3 | 0.1 | 86.8
Cc1ccc(C(=O)Nc2nc3ccc(S(C)(=O)=O)cc3s2)o1 | 48.0 | 2.14 | 74.3* | 48.7 | 0.3 | 102.7
CCOc1ccc2nc(NC(=O)c3ccoc3C)sc2c1 | 30.1 | 3.51* | 58.3* | 45.6 | 0.4 | 167.7*
CC(C)(C)OC(=O)NCCCC[C@H](NC(=O)c1[nH]cnc1C(=O)N[C@@H](Cc1ccccc1)C(=O)OC(C)(C)C)C(=O)OC(C)(C)C | 18.3 | · | · | 57.6* | · | ·
O=C(NNC(=O)c1cc(OCC(F)(F)F)ccc1OCC(F)(F)F)c1ccc(Cl)c(Cl)c1 | 5.1 | 0.78 | -9.6 | 66.5* | 1.1 | ·
CC(C)CC1NC(=O)c2cc3ccccc3cc2-n2c1nc1ccc(Cl)cc1c2=O (stereo unspecified) | · | · | · | 17.9 | · | ·
O=C(NCc1ccccn1)Nc1cccc(Cl)c1 | -0.1 | 3.72* | -3.5 | 2.4 | 1 | 72.3
CNC(=O)c1ccc(-c2ccc(OC)cc2)s1 | 36.1 | 4.58* | 61.2* | 30.6 | 0.4 | 99.1
O=C(Nc1ccccc1C(=O)O)c1ccc(Cl)c(S(=O)(=O)N2CCOCC2)c1 | 33.3 | 0.72 | 60.0* | 25.8 | 0.4 | 9.3
FC(F)(F)c1cnc(Sc2ncn[nH]2)c(Cl)c1 | 2.7 | 1.13 | -1.1 | -4.8 | 1 | 2.2
COC(=O)Cc1ccc(NC(=O)c2ccc(C)c(C)c2)cc1 | 14.3 | 3.92* | 38.3 | 26.8 | 0.6 | 21.2
Cc1occc1-c1nnc(SCC(=O)Nc2ccccn2)o1 | 34.2 | 2.2 | -7.8 | 4.9 | 1.1 | 98.6
Cc1cccc(S(=O)(=O)NC(=O)C2(C)CCN2C(=O)Cc2ccc(-c3ccccc3)cc2)c1 (stereo unspecified) | · | · | · | -9.4 | · | ·
Cc1ccc2nc(CSc3nc(C)cc(C)c3C#N)[nH]c2c1 | 33.0 | 2.91 | 4.0 | 8.8 | 1 | 204.7*
CS(=O)(=O)c1ccc(Sc2nc3ccccc3[nH]2)c([N+](=O)[O-])c1 | 5.7 | 0.96 | -1.0 | 4.0 | 1 | -4.2
O=C(/C=C/Nc1ccccc1C(=O)O)c1cccs1 | 8.7 | 0.98 | 64.7* | -3.1 | 0.4 | 49.8
C=C1CCC(OC(C)=O)C2(C)CCC3C(C)C(=O)OC3C12O (stereo unspecified) | · | · | · | -23.9 | · | ·
c1ccc(SCc2cc(-c3ccccc3)no2)cc1 | -3.3 | 2.14 | 3.5 | -5.2 | 1 | 115.5
CNc1snc(C)c1C(=O)OCC(=O)c1ccc(OC)c(F)c1 | · | · | · | 14.1 | · | ·
O=C(Nc1ccc(NC(=O)c2cccs2)cc1)c1cccs1 | · | · | · | 11.9 | · | ·
Nc1[nH]nc2nc(NCc3ccccc3)c3c(c12)CCN(Cc1ccccc1)C3 | 18.1 | 4.29* | -3.2 | 4.8 | 1 | 1.8
CC(C)c1ccc(/C=C2\SC(=O)N(CC(=O)NC3C=CS(=O)(=O)C3)C2=O)cc1 (stereo unspecified) | · | · | · | 53.9* | · | ·
Cc1ccc(-n2c(C)cc(C(=O)CSc3nnnn3C)c2C)cc1 | -6.8 | 5.38* | 19.9 | 15.6 | 0.8 | 168.1*
O=C(Nc1ccccc1F)c1ccc([N+](=O)[O-])s1 | 7.9 | 3.49* | 3.7 | 17.2 | 1 | 13.2
SMILES | PPC-1+TRAIL kill | NF-kB expr up | FLuc inh counter | TRAIL sens C8 | FLuc stim CS | APP 5'UTR act
O=C(Nc1ncc([N+](=O)[O-])s1)c1ccc2c(c1)OCO2 | · | · | · | 67.5* | · | ·
C/C(=N\Nc1nc2ccccc2[nH]1)c1cc2ccccc2o1 | 13.9 | 1.01 | 78.4* | 59.5* | 0.2 | 106.1
CCOc1ccc2nc(NC(=S)NCc3ccccc3)sc2c1 | -3.3 | 1.1 | -4.1 | 23.6 | 1 | -6.5
Cn1c(=Nc2ccccc2)sc2ccccc21 | -1.5 | 1.51 | -1.7 | -2.7 | 1 | 17.5
CN(C)c1ccc(N=C/C=C2\N(C)c3ccccc3C2(C)C)cc1 | 27.6 | 1.01 | 4.1 | -0.6 | 1 | 142.8*
CCN(CC)c1ccc(NC(=O)CNCc2ccccc2Cl)c(C)c1 | · | · | · | -20.6 | · | ·
COc1ccc(CNC(=O)C/C(C)=N/NC(=O)c2ccc(OC)cc2OC)cc1 | · | · | · | -10.9 | · | ·
N/C(=N\OC(=O)c1cccc2ccccc12)c1cccnc1 | 18.3 | 1.9 | 34.2 | 6.3 | 0.7 | 63.1
COc1ccc(C(=O)Nc2ccc3c(c2)OCCO3)c(OC)c1 | · | · | · | 46.4 | · | ·
CC1=NNC(=O)C1CC(=O)N/N=C/C(Br)=C/c1ccccc1 (stereo unspecified) | 20.5 | · | · | -6.0 | · | ·
O=C(Nc1ccccc1)Nc1cc(Cl)cc(Cl)c1 | 15.5 | 0.75 | -7.2 | 45.2 | 1.1 | -3.7
O=C(N/N=C/c1cccnc1)c1cc(-c2ccccc2)nc2ccccc12 | · | · | · | 34.7 | · | ·
CN1CC(c2ccccc2)C2(SC(=S)N(Cc3ccco3)C2=O)C12C(=O)Nc1ccccc12 (stereo unspecified) | 18.0 | 0.62 | -2.5 | 49.9* | 1 | -34.8
O=C(Nc1cccnc1)c1cc(-c2ccc(F)cc2)on1 | -0.2 | 1.21 | 53.9* | -1.5 | 0.5 | 17.2
CC(=O)NS(=O)(=O)c1ccc(NC(=O)[C@@H]2CCCN2S(=O)(=O)c2ccc(Cl)cc2)cc1 | · | · | · | -10.7 | · | ·
CCOc1ccc2nc(NC(=O)Cc3cccs3)sc2c1 | 6.4 | 2.16 | 8.9 | 0.7 | 0.9 | 46.5
CCc1ccc(CNCc2ccc(F)cc2)cc1 | 66.1* | 1.43 | -9.1 | 2.3 | 1.1 | 9.9
CCc1nc2c(OCc3ccc(C(F)(F)F)cc3)cccn2c1N(C)C(=O)c1ccco1 | · | · | · | -6.6 | · | ·
CN(C)c1ccc(/C=N/N2C(=O)c3ccccc3C2=O)cc1 | 6.7 | · | · | 9.8 | · | ·
O=C1c2ccccc2C(c2nc3ccccc3[nH]2)N1Cc1ccco1 (stereo unspecified) | · | · | · | -14.3 | · | ·
O=C(COc1ccc(-c2ccccc2)cc1)NNC(=O)NC1CCCCC1 | 3.6 | 1.33 | -0.5 | -0.8 | 1 | 23.3
O=C(O)c1cc(-c2ccc3ccccc3c2)nc2ccc(F)cc12 | · | · | · | 54.5* | · | ·
COc1ccccc1-c1noc(-c2ccncc2)n1 | 14.9 | 1.43 | 16.0 | 1.1 | 0.8 | 19.9
COc1ccccc1-c1nnc(Nc2nc3c(OC)cccc3s2)o1 | 7.0 | 2.5 | 12.5 | 29.8 | 0.9 | -87.1
CN(CC(=O)Nc1ccc(Cl)c(Cl)c1)C(=O)c1cccc2cccnc12 | · | · | · | 8.5 | · | ·
N/C(Cc1ccc(Cl)c(Cl)c1)=N\OC(=O)c1cccs1 | 18.6 | 1.42 | -4.5 | 63.9* | 1 | -1.2
Fc1ccccc1SCc1nnc(-c2ccccc2Br)o1 | -18.0 | 7.24* | 43.3 | 8.1 | 0.6 | 161.1*
C=CCn1c(=O)/c(=C/c2ccc(Cl)cc2)s/c1=C(\C#N)c1nnc2n1CCCCC2 | · | · | · | 7.8 | · | ·

Screens deposited in PubChem BioAssay by several laboratories.
